Assay [1] is described as follows: Inhibition of SARS coronavirus PL-protease. On the set-up: species or system Severe acute respiratory syndrome-related coronavirus.
Assay [2] has as its target Replicase polyprotein 1ab (Severe acute respiratory syndrome-related coronavirus) (UniProt P0C6X7). Description: Binding affinity to SARS coronavirus 3C-like protease using 5-FAM-TSATLQSGFRK(QXL520)-NH2 as substrate up to 200 uM by SPR analysis. A digest of the protocol:
(§1)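 Untagged native 3CLpro amine-coupled to CM5 chip (in 10 mM sodium acetate pH 5.0). Ethanolamine-blocked channel as reference. Running buffer HBS-P pH 7.4, 20 °C.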

Assay [3] has as its target T1, Replicase polyprotein 1ab (Severe acute respiratory syndrome-related coronavirus, UniProt P0C6X7). Kind of assay: Inhibition of SARS coronavirus 3C-like protease using 5-FAM-TSATLQSGFRK(QXL520)-NH2 as substrate preincubated for 5 mins followed by substrate addition measured after 6 mins by FRET assay in presence of GSH. A digest of the protocol:
(§2)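 Enzyme preincubated 5 min with compound (0–200 μM, 2-fold series), then 15 μM FAM/QXL substrate added. Continuous fluorescence read for 6 min, in triplicate. IC50 from Hill fit over two to four independent assays.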

Assay [4] addresses T1, Replicase polyprotein 1ab. Kind of assay: Inhibition of SARS coronavirus 3C-like protease using 5-FAM-TSATLQSGFRK(QXL520)-NH2 as substrate preincubated for 5 mins followed by substrate addition measured after 6 mins by FRET assay. The method in brief: as §2
The target of assay [5] is Replicase polyprotein 1ab (Severe acute respiratory syndrome-related coronavirus) (UniProt P0C6X7). Kind of assay: Binding affinity to SARS coronavirus 3C-like protease using 5-FAM-TSATLQSGFRK(QXL520)-NH2 as substrate up to 90 uM by SPR analysis. A digest of the protocol: as §1
The target is the same in assay [6]. Description: Inhibition of SARS coronavirus 3C-like protease using 5-FAM-TSATLQSGFRK(QXL520)-NH2 as substrate at 100 uM preincubated for 5 mins followed by substrate addition measured after 6 mins by FRET assay in presence of GSH relative to control.
Assay [7] has the same target. Kind of assay: Inhibition of SARS coronavirus 3C-like protease using 5-FAM-TSATLQSGFRK(QXL520)-NH2 as substrate at 100 uM preincubated for 5 mins followed by substrate addition measured after 6 mins by FRET assay relative to control.
Assay [8] shares this target. Description: Binding affinity to SARS coronavirus 3C-like protease using 5-FAM-TSATLQSGFRK(QXL520)-NH2 as substrate by SPR analysis.
Assay [9] deals with T1, Replicase polyprotein 1ab. Description: Inhibition of SARS coronavirus 3C-like protease using 5-FAM-TSATLQSGFRK(QXL520)-NH2 as substrate.
For assay [10], the target named is Replicase polyprotein 1ab (Severe acute respiratory syndrome-related coronavirus) (UniProt P0C6X7). Description: Reversible inhibition of SARS coronavirus 3C-like protease using 5-FAM-TSATLQSGFRK(QXL520)-NH2 as substrate assessed as recovery rate at 20 x IC50 preincubated for 1 hr followed by compound washout by FRET assay in presence of GSH. Also noted: scale not given: the % may be the effect or the level left. A digest of the protocol: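 No-compound enzyme served as control. Samples desalted to remove compound; activity measured before and after buffer exchange by the IC50 assay.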

Assay [11] has as its target T1, Replicase polyprotein 1ab. Kind of assay: Competitive inhibition of SARS coronavirus 3C-like protease using 5-FAM-TSATLQSGFRK(QXL520)-NH2 as substrate by Dixon plot analysis. The method in brief: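 Best-fit inhibition model chosen by fitting competitive, non-competitive, uncompetitive or mixed equations to give Ki. Dixon plot; three independent assays.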
Assay [12] has as its target Ubiquitin carboxyl-terminal hydrolase isozyme L1 (Homo sapiens) (UniProt P09936). Description: Inhibition of human UCH-L1. A digest of the protocol: (§3)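 IC50 determined in triplicate with 32 positive and 32 negative controls per plate. Data fitted to a three-parameter Hill equation.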
The subject of the next assay is Hepacivirus hominis. Kind of assay: Inhibition of Hepatitis C virus NS3/4A protease. The method in brief:
as §3

The target in assay [13] is T2, Dihydroorotase (Bacillus anthracis) (UniProt Q81WF0).
T2 sequence (whole entry): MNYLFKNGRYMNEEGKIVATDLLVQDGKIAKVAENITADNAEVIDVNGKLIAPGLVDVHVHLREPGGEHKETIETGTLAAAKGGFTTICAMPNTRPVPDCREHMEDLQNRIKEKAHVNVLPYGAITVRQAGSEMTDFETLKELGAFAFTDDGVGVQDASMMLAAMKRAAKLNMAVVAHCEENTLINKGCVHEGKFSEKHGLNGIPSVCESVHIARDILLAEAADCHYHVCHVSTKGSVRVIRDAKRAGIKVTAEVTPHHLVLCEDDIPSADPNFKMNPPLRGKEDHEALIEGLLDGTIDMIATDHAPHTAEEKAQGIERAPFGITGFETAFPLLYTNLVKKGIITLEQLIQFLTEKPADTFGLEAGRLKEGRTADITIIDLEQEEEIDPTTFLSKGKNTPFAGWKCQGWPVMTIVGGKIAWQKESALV
Kind of assay: Inhibition of Bacillus anthracis dihydroorotase. The method in brief: as §3

The subject of the next assay is Streptococcus pneumoniae. Description: Inhibition of Streptococcus pneumoniae PurC. The method in brief:
as §3

The source of these data is ChEMBL document CHEMBL3102752, “Identification of novel drug scaffolds for inhibition of SARS-CoV 3-Chymotrypsin-like protease using virtual and high-throughput screenings” (Bioorg Med Chem, 2014).

Counter-ions that a name gives are not always drawn. Active and inactive are the calls of the source. The rule behind the calls is not given here.

Sequence of Ubiquitin carboxyl-terminal hydrolase isozyme L1 (Homo sapiens) (P09936 whole entry, looked up): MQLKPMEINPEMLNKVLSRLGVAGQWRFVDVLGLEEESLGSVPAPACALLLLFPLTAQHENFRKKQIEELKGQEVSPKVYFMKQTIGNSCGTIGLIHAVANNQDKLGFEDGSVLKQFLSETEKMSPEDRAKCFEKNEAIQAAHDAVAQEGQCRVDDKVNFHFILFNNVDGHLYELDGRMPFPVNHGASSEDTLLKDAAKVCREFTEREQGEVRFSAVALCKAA

What is called IC50 is the concentration that inhibits the measured activity by half. Turning to `C(=C\c1ccccc1)/C[N+]1(C/C=C/c2ccccc2)CCN(C(c2ccccc2)c2ccccc2)CC1`, the half-maximal inhibitory concentration (IC50) was more than 200 µM in [1], 28.3 µM in assay [3] and 29.8 µM in assay [4]. Moreover, the result in [2] was Active.

With `COc1ccc(N(CC(=O)NCc2ccco2)S(C)(=O)=O)cc1`, the result in assay [5] was inactive. For the same compound, the inhibition entry in assay [6] and in assay [7] was “inactive” each time. The IC50 came to 61.9 µM in assay [3] and 16.1 µM in assay [4].

As for `CCCCC(CC)CNC(=N)NC(=N)NCCCCCCNC(=N)NC(=N)NCC(CC)CCCC` (stereo not given) [ALEXIDINE DIHYDROCHLORIDE], the half-maximal inhibitory concentration (IC50) is more than 200 µM in assay [1], 17.8 µM in assay [3], 24.5 µM in [4] and 25.1 µM in assay [9]. In addition, the result in assay [8] was inactive.

As to `COc1ccc(C(=O)Cn2c(NCCO)nc3ccccc32)cc1`, in assay [10], the Activity was determined as 14.3%. For the same compound, the inhibition result in assay [6] and in assay [7] was “inactive” throughout. Further, the values for the IC50 in assay [3] and in assay [4] were 40.9 µM and 28.8 µM, respectively.

As for `OCCCc1nc2ccccc2n1CCOc1ccccc1`, the result in [8] was inactive. The inhibition entry in [6] and in assay [7] was “inactive” throughout. In addition, the half-inhibitory concentration (IC50) in assay [3] is 74.5 µM; in assay [4], more than 200 µM.

As for `O=C(c1cncc(Br)c1)N1CCN(Cc2ccsc2)CC1`, the 50% inhibitory concentration (IC50) in [1] is 105 µM; in assay [3], 24.5 µM; in [4] it was 10.8 µM. The result in assay [8] was inactive.

On to `COc1ccccc1CNC(=O)[C@H](C)NS(=O)(=O)c1ccccc1`, for which the inhibition entry in assay [6] and in assay [7] was “inactive” in each case.

On to `CCOc1ccc(S(=O)(=O)NCc2ccc3c(c2)OCO3)cc1C`, for which the IC50 in [1] is more than 200 µM; in assay [3] it was 76.7 µM; in assay [4] it was more than 200 µM. Moreover, the Activity in [10] is more than 50%. Moreover, the inhibition entry in assay [6] and in [7] was “inactive” throughout.

For `CN(CC(=O)NC1CCCC1)S(=O)(=O)c1cccc(Cl)c1`, the IC50 is more than 200 µM in assay [3] and 0.94 µM in [4].

`Nc1ccc(F)c(S(=O)(=O)Nc2cccc(C(F)(F)F)c2)c1`: the inhibition entry in assay [6] and in assay [7] was “inactive” throughout. The results for the half-inhibitory concentration (IC50) in [3] and in [4] were more than 200 µM and 29.8 µM, respectively.

For the compound `S=C(NCc1cccnc1)SCc1cc(Cl)sc1Cl`, the IC50 was more than 200 µM in assay [1], 9.2 µM in assay [3] and 0.16 µM in [4]. For the same compound, the Activity in [10] was more than 50%.

In general, Ki refers to a dissociation constant, usually derived from enzyme kinetics or from competition with a known ligand. Regarding `Cn1cnc2cc(NC(=O)c3ccc(Cl)cc3)ccc21`, the IC50 in assay [1] is more than 200 µM; in assay [3] it was 30.9 µM; in assay [4], 27.6 µM; in assay [9], 18.2 µM. Besides, in assay [11], the Ki stood at 27.5 µM. The Activity in [10] is more than 50%. The inhibition entry (in [12]; in the assay on Hepacivirus hominis; in assay [13]; in the assay with Streptococcus pneumoniae) was “inactive” in each case.

In the case of `COCCOCCn1c(CCCO)nc2ccccc21`, the inhibition entry in assay [6] and in [7] was “inactive” throughout. The IC50 in [3] stood at 186 µM; in assay [4], 25.6 µM.
